Data: ChEMBL document CHEMBL1122263, “Resolution and absolute configuration of an ergoline-related dopamine agonist, trans-4,4a,5,6,7,8,8a,9-Octahydro-5-propyl-1H(or 2H)-pyrazolo[3,4-g]quinoline” (J Med Chem, 1983)
Values joined by “and” are separate entries in the source; they are usually repeats but may differ in a detail not shown here. Equal entries are not always repeated.

Experiments:
[1] = system: Rattus norvegicus; assay: Effect on Turning behavior in male rats with unilateral 6-hydroxydopamine-induced lesions of the nigrostriatal tract at 500 ug/kg ip; type: functional
Outline: (§1)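 Rats carrying unilateral 6-hydroxydopamine lesions of the nigrostriatal tract, six per group, dosed ip. Contralateral turning recorded as: % of rats making at least one turn/min for 15 min; average turns in the first 15 min after turning began; turns in the first hour; and duration of turning in hours.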

[2] = system: Rattus norvegicus; assay: Effect (% reduction) on serum levels in reserpinized male rats at a dose,0.017 umol/kg; type: functional
Outline: (§2)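 Prolactin assay in reserpinized male rats, run by standard methods. Doses given orally; value is % reduction of serum prolactin versus control. Significance set at p < 0.05.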

[3] = system: Rattus norvegicus; assay: Hypotensive activity when administered iv in pentobarbital-anesthetized, spontaneously hypertensive rats, at a dose 0.1 ug/kg; type: functional
[4] = system: Rattus norvegicus; assay: Effect (% reduction) on serum levels in reserpinized male rats at a dose, 0.3 umol/kg; type: functional; outline: as §2
[5] = system: Rattus norvegicus; assay: Hypotensive activity when administered iv in pentobarbital-anesthetized, spontaneously hypertensive rats, at a dose 10 ug/Kg; type: functional
Outline: (§3)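 Spontaneously hypertensive rats under pentobarbital anesthesia, arterial BP recorded. Dosing iv, ip or intragastric at 1–1000 μg/kg. Value is maximum % change in BP, taken immediately after iv or within 30 min after ip/ig dosing. Mean ± SE of four rats.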

[6] = system: Rattus norvegicus; assay: Hypotensive activity when administered iv in pentobarbital-anesthetized, spontaneously hypertensive rats, at a dose 100 ug/Kg; type: functional; outline: as §3
[7] = system: Rattus norvegicus; assay: Effect (% reduction) on serum levels in reserpinized male rats at a dose, 0.17 umol/kg; type: functional; outline: as §2
[8] = system: Rattus norvegicus; assay: Effect (% reduction) on serum levels in reserpinized male rats at a dose, 0.03 umol/kg; type: functional; outline: as §2
[9] = system: Rattus norvegicus; assay: Hypotensive activity when administered iv in pentobarbital-anesthetized, spontaneously hypertensive rats, at a dose 1 ug/Kg; type: functional; outline: as §3
[10] = organism: Rattus norvegicus; assay: Effect of lordotic behavior of rats preinjection lordosis-to-mount ratio; type: functional
Outline: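 Chronically ovariectomized Long-Evans hooded rats primed with 100 μg estrone sc in sesame oil 48 h before testing. Lordosis-to-mount ratio scored over 15 mounts by a sexually active male before injection. Drug given sc at 25 μg/kg in 1 mM ascorbic acid/1 mM acetic acid; retested 90 min later. N = 20; X ± SE.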

[11] = system: Rattus norvegicus; assay: Hypotensive activity when administered iv in pentobarbital-anesthetized, spontaneously hypertensive rats, at a dose 1000 ug/Kg; type: functional; outline: as §3
[12] = system: Rattus norvegicus; assay: Effect on turning behavior in male rats with unilateral 6-OH-Dopamine-induced lesions of the nigrostriatal tract at 100 ug/kg i.p.; type: functional; outline: as §1
[13] = system: Canis familiaris; assay: Effect of iv injection on arterial blood pressure in the anesthetized, normotensive dog at a dose 1 ug/kg; type: functional, Canis lupus familiaris
[14] = system: Rattus norvegicus; assay: Hypotensive activity when administered ip in pentobarbital-anesthetized, spontaneously hypertensive rats, at a dose 1000 ug/kg; type: functional; outline: as §3
[15] = system: Rattus norvegicus; assay: Hypotensive activity when administered ip in pentobarbital-anesthetized, spontaneously hypertensive rats, at a dose 10 ug/kg; type: functional; outline: as §3
[16] = system: Felis catus; assay: Effect of iv injection on arterial blood pressure in the anesthetized, normotensive cat at a dose 100 ug/kg; type: functional
[17] = system: Felis catus; assay: Effect of iv injection on arterial blood pressure in the anesthetized, normotensive cat at a dose 10 ug/kg; type: functional
[18] = system: Rattus norvegicus; assay: Hypotensive activity when administered iv in pentobarbital-anesthetized, spontaneously hypertensive rats, at a dose 100 ug/kg; type: functional; outline: as §3
[19] = system: Rattus norvegicus; assay: Hypotensive activity when administered iv in pentobarbital-anesthetized, spontaneously hypertensive rats, at a dose 1 ug/kg; type: functional; outline: as §3
[20] = system: Rattus norvegicus; assay: Hypotensive activity when administered ip in pentobarbital-anesthetized, spontaneously hypertensive rats, at a dose 100 ug/kg; type: functional; outline: as §3
[21] = system: Canis familiaris; assay: Effect of iv injection on arterial blood pressure in the anesthetized, normotensive dog at a dose 10 ug/kg; type: functional, Canis lupus familiaris
[22] = system: Rattus norvegicus; assay: Hypotensive activity when administered iv in pentobarbital-anesthetized, spontaneously hypertensive rats, at a dose 1000 ug/kg; type: functional; outline: as §3
[23] = system: Rattus norvegicus; assay: Effect of iv injection on arterial blood pressure in the anesthetized, spontaneously hypertensive rat at a dose 1000 ug/kg
[24] = system: Rattus norvegicus; assay: Hypotensive activity when administered ig in pentobarbital-anesthetized, spontaneously hypertensive rats, at a dose 10 ug/kg; type: functional; outline: as §3
[25] = system: Rattus norvegicus; assay: Hypotensive activity when administered ig in pentobarbital-anesthetized, spontaneously hypertensive rats, at a dose 1000 ug/kg; type: functional; outline: as §3
[26] = system: Rattus norvegicus; assay: Hypotensive activity when administered ig in pentobarbital-anesthetized, spontaneously hypertensive rats, at a dose 100 ug/kg; type: functional; outline: as §3
[27] = system: Rattus norvegicus; assay: Effect of iv injection on arterial blood pressure in the anesthetized, spontaneously hypertensive rat at a dose 10 ug/kg
[28] = system: Canis familiaris; assay: Effect of iv injection on arterial blood pressure in the anesthetized, normotensive dog at a dose 100 ug/kg; type: functional, Canis lupus familiaris
[29] = system: Canis familiaris; assay: Effect of iv injection on arterial blood pressure in the anesthetized, normotensive dog at a dose 1000 ug/kg; type: functional, Canis lupus familiaris
[30] = system: Rattus norvegicus; assay: Effect of iv injection on arterial blood pressure in the anesthetized, spontaneously hypertensive rat at a dose 100 ug/kg
[31] = system: Rattus norvegicus; assay: Hypotensive activity when administered iv in pentobarbital-anesthetized, spontaneously hypertensive rats, at a dose 10 ug/kg; type: functional; outline: as §3
[32] = system: Rattus norvegicus; assay: Effect of iv injection on arterial blood pressure in the anesthetized, spontaneously hypertensive rat at a dose 1 ug/kg

## CCCN1CCC[C@@H]2Cc3n[nH]cc3CC21 (single isomer, unassigned; (-))
[1]
  Activity: 100%
[2]
  Reduction: 26%
[3]
  BP change: -7.7%
[4]
  Reduction: 88%
[5]
  BP change: -25.2%
[6]
  BP change: -38.6%
[7]
  Reduction: 73%
[8]
  Reduction: 38%
[9]
  BP change: -14.3%

## CCCN1CCC[C@@H]2Cc3n[nH]cc3CC21 (single isomer, unassigned; (+))
[1]
  Activity: 0%
[10]
  L/M ratio: 0.12
[3]
  BP change: -8.5%
[5]
  BP change: -5%
[6]
  BP change: -4.6%
[11]
  BP change: -6.4%
[9]
  BP change: -5.1%
[12]
  Activity: 0% and 0

## CN1CCc2cccc3c2[C@H]1Cc1ccc(O)c(O)c1-3 [APOMORPHINE]
[1]
  Activity: 100%

## CCCN1CCC[C@@H]2Cc3n[nH]cc3CC21 (mixture of isomers)
[13]
  BP change: -15%
[14]
  BP change: -45.7%
[15]
  BP change: -6.1%
[16]
  BP change: -45%
[17]
  BP change: -23%
[18]
  BP change: -32%
[19]
  BP change: -12.7%
[20]
  BP change: -40.5%
[21]
  BP change: -34%
[2]
  Reduction: 19%
[22]
  BP change: -52.2%
[4]
  Reduction: 76%
[23]
  BP change: -52%
[24]
  BP change: -5.4%
[7]
  Reduction: 65%
[25]
  BP change: -50.7%
[26]
  BP change: -27.6%
[27]
  BP change: -22%
[28]
  BP change: -45%
[8]
  Reduction: 20%
[29]
  BP change: -46%
[30]
  BP change: -32%
[31]
  BP change: -22.4%
[32]
  BP change: -13%
